First the molecules themselves.
B1: tRNA (parent)
chain: GUUCCGUUGGCGUAAUGGUAACGCGUCUCCCUCCUAAGGAGAAGACUGCGGGUUCGAGUCCCGUACGGAACG

The data set covers variants of B1. The data set can be described thus: yeast fitness, log relative to wild type (ln ratio); higher = fitter; tRNA-Arg(CCU), competitive growth, 37 C, 1 M NaCl. In outline:
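A combinatorial tRNA-Arg(CCU) variant library was carried on a HIS3 centromeric plasmid in BY4742 lacking the chromosomal gene, from two independent transformations. Pools grew 4 generations in SC-HIS at 30 °C, then ~6.5 generations (~26.5 h) in SC-HIS 1M NaCl at 37 °C, with three outputs per input. Variants were counted by 125 bp paired-end Illumina sequencing. Fitness is ln of each genotype's generations (OD-scaled log2 output/input frequency, inverse-variance weighted across replicates) over the wild-type's.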
Regarding G1A U2G G6A C27U A43C C46U C66A C71U, the “yeast fitness (ln)” value was -0.323.

As to G1A G6U C66U C71U, the “yeast fitness (ln)” value was -0.425.

As for U2G C27U C66A, the “yeast fitness (ln)” value is -0.0584.

For the variant G1A U2G A69G A70U, the “yeast fitness (ln)” value is -0.232.

Regarding C27U A43C C66U, the “yeast fitness (ln)” value was -0.216.

C27U A43C C66A: the “yeast fitness (ln)” value is -0.0618.

In the case of G1A U2C G6U C27U C46U C66A A70U C71U, the “yeast fitness (ln)” value is -0.264.

For the variant U2G C27U A43C C66U A69G A70U C71U, the “yeast fitness (ln)” value is -0.42.

In the case of U2C G6A C27U A43C C66U A70G, the “yeast fitness (ln)” value was -0.0396.

For the variant U2C G6A C27U A43C C66U A70U, the “yeast fitness (ln)” value was -0.091.

G1A G6U C46U C66U A69G A70U: the “yeast fitness (ln)” value was -0.251.

Take C27U A43C C71U: the “yeast fitness (ln)” value is -0.114.

U2C A70U: the “yeast fitness (ln)” value is -0.0103.

Take U2C A43C C66A A70U C71U: the “yeast fitness (ln)” value was -0.275.

Consider A43C C46U C71U, for which the “yeast fitness (ln)” value is -0.00724.

With U2G G6U A43C C46U A69G A70G, the “yeast fitness (ln)” value is -0.183.

U2G G6U A43C C46U C66U A69G A70U: the “yeast fitness (ln)” value was -0.286.

In the case of U2C G6U C66U A70U C71U, the “yeast fitness (ln)” value is -0.233.

In the case of U2G G6A C46U C66A A70G C71U, the “yeast fitness (ln)” value is -0.148.

Consider G6A C27U A43C C46U C66A A70U C71U, for which the “yeast fitness (ln)” value is -0.346.

As to U2G G6A C27U C46U C66A A69G A70U C71U, the “yeast fitness (ln)” value was -0.385.

Turning to G1A U2G G6U C46U C66U A69G A70U, the “yeast fitness (ln)” value was -0.288.

Take U2C G6U C66A A69G A70U: the “yeast fitness (ln)” value is -0.25.

For G6U C27U A43C A70G C71U, the “yeast fitness (ln)” value is -0.348.

For G1A U2C A43C C66A A69G A70G C71U, the “yeast fitness (ln)” value was -0.238.

Turning to U2G A43C C46U C66A A69G A70G, the “yeast fitness (ln)” value is -0.186.

Regarding G1A U2G G6A C27U C46U A70G, the “yeast fitness (ln)” value is -0.237.

Turning to G6A A43C C66A A70U, the “yeast fitness (ln)” value is -0.188.

Consider U2G C27U C46U C66A A70G, for which the “yeast fitness (ln)” value was -0.0963.

On to G1A U2G C27U C46U A69G A70U, for which the “yeast fitness (ln)” value was -0.207.

For G1A U2C C27U C66A A70G C71U, the “yeast fitness (ln)” value is -0.221.

As for G1A U2G C46U A69G A70G C71U, the “yeast fitness (ln)” value was -0.457.

With C27U A43C C46U C66U A70G, the “yeast fitness (ln)” value was -0.115.

Take G1A U2G C46U C66U A69G A70G C71U: the “yeast fitness (ln)” value is -0.195.

Turning to G1A U2C C27U A43C C46U C66U A69G A70U, the “yeast fitness (ln)” value is -0.218.

Consider G1A U2C C27U A43C C46U C66A A70U, for which the “yeast fitness (ln)” value was -0.106.

For G1A, the “yeast fitness (ln)” value is -0.0233.

As to C27U C66U, the “yeast fitness (ln)” value was -0.134.

Consider U2C A69G, for which the “yeast fitness (ln)” value was -0.0379.

Take G6U C27U C46U C66U A70U C71U: the “yeast fitness (ln)” value is -0.336.

On to C27U A43C C66A A70U C71U, for which the “yeast fitness (ln)” value was -0.347.

For G6U A43C C66A A69G A70U C71U, the “yeast fitness (ln)” value is -0.39.

In the case of G1A U2G G6A A43C C46U, the “yeast fitness (ln)” value was -0.111.

Consider G1A U2G A43C C46U A69G A70U C71U, for which the “yeast fitness (ln)” value is -0.29.

In the case of U2G C27U C66A A69G A70G, the “yeast fitness (ln)” value was -0.15.

For the variant G1A U2G C27U C46U C66U A70U C71U, the “yeast fitness (ln)” value was -0.434.

Regarding G1A U2C G6U C27U A43C C46U C66U A70U C71U, the “yeast fitness (ln)” value is -0.315.

For U2G C27U C46U, the “yeast fitness (ln)” value was -0.0742.

On to C27U A43C C46U C66U A69G A70U, for which the “yeast fitness (ln)” value was -0.285.

As to G1A G6U A43C C46U C66U A69G A70G, the “yeast fitness (ln)” value was -0.389.

Turning to C27U A43C C66A A70G, the “yeast fitness (ln)” value was -0.135.

For G6U A43C C66U A70U, the “yeast fitness (ln)” value is -0.301.

Turning to G6A C27U A43C C46U C66U A69G C71U, the “yeast fitness (ln)” value was -0.307.

On to G1A U2C G6U A43C, for which the “yeast fitness (ln)” value is -0.116.

As for G6U A43C C46U C66U A70U, the “yeast fitness (ln)” value was -0.234.

With U2G G6A C46U C71U, the “yeast fitness (ln)” value was -0.149.

For the variant G6U C27U A43C C66A A69G A70U, the “yeast fitness (ln)” value is -0.282.

As to G1A C71U, the “yeast fitness (ln)” value is -0.0163.

Turning to G1A G6U C27U A43C C46U A69G A70U, the “yeast fitness (ln)” value was -0.347.

With U2G G6A C46U C66A A70U, the “yeast fitness (ln)” value is -0.059.

For the variant G1A C46U C66U A69G A70G C71U, the “yeast fitness (ln)” value is -0.158.

As for G1A U2C C46U C66U A70U, the “yeast fitness (ln)” value is -0.0818.

With G1A U2C G6A C27U A43C C46U C66U A70U, the “yeast fitness (ln)” value was -0.0654.

Turning to G1A U2G G6U C46U C66A, the “yeast fitness (ln)” value was -0.122.

In the case of U2G A43C A69G A70G C71U, the “yeast fitness (ln)” value is -0.168.

Regarding G1A U2G A43C, the “yeast fitness (ln)” value is -0.0767.

Turning to G1A G6U A43C C66A A70U C71U, the “yeast fitness (ln)” value is -0.386.

Take G1A U2C G6A A43C C66U A70G C71U: the “yeast fitness (ln)” value was -0.00743.

Regarding G6U C27U A43C C46U C66U A69G C71U, the “yeast fitness (ln)” value was -0.432.

For G1A U2G G6U A43C, the “yeast fitness (ln)” value was -0.257.

Turning to G1A U2G G6A C27U A43C C46U A69G A70U, the “yeast fitness (ln)” value is -0.279.

With G1A U2C G6A C27U A43C C66U A70G C71U, the “yeast fitness (ln)” value is -0.0683.

For G1A C46U C66A A70G C71U, the “yeast fitness (ln)” value is -0.11.

Turning to U2G G6U C27U C71U, the “yeast fitness (ln)” value was -0.218.

With U2C G6U C27U C46U A69G A70U C71U, the “yeast fitness (ln)” value is -0.334.

In the case of G1A G6A C27U C66U C71U, the “yeast fitness (ln)” value is -0.0761.

Take G6U C27U C66A A69G: the “yeast fitness (ln)” value is -0.0157.

U2G A69G A70G: the “yeast fitness (ln)” value is -0.147.

With U2G C27U C66A A69G C71U, the “yeast fitness (ln)” value was -0.197.

On to G1A U2C C27U A43C C46U, for which the “yeast fitness (ln)” value is -0.0167.

Turning to U2G G6U C27U C46U C66A A69G A70G, the “yeast fitness (ln)” value is -0.214.

C27U A43C A69G: the “yeast fitness (ln)” value was -0.0699.

On to U2G G6A A43C A69G A70G C71U, for which the “yeast fitness (ln)” value is -0.233.

On to G6U C27U C46U A69G A70G, for which the “yeast fitness (ln)” value was -0.192.

Values taken from the RNAGym collection of RNA variant scans (doi:10.1038/s41586-018-0170-7).
